The sample as a whole holds a higher share of hits than the screen did.
bCat KO growth = beta-catenin-lacking colon tumor cell growth suppression | AID 818 | hit rate 1.5% among 140,000 | HCT116 beta-catenin knockout viability, CellTiter-Glo, 60 h; stronger effect = lower value | viability, % at 10 µM;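 active = viability at or under a set limit, the compound median less 4 SD, cut at about 6% in these data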;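 also: 0% = Hyamine 1622 control at 20 µM and 100% = untreated cell control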
HUVEC inhibit = inhibitors of human endothelial cell proliferation | HUVEC proliferation, CellTiter-Glo luminescence, 72 h; stronger effect = lower value | viability, % at 10 µM (by protocol) | hit rate 1.1% among 86,000 | AID 648;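 active = viability at or below 30%; inactive = viability above 30%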;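 also: 100% = median luminescence of DMSO-only cell control wells on each plate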
Fibroblast inh = blocks proliferation of human lung fibroblasts; LL 47 human lung fibroblast viability, ATP luminescence; stronger effect = lower value; viability, % at 10 µM; hit rate 1.1% among 85,000;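 active = viability at or below 50% in the single dose screen; inactive = viability above 50%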;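 also: compound exposure lasted 72 h before the ATP readout; 100% = median luminescence of untreated cell-only wells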
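Assay system: human lung fibroblast line LL 47, low passage. Input: 1,150 fibroblasts seeded per well. Times: overnight cell rest, 72 h compound treatment at 37 °C. Evaluation: % viability of median cell-only signal. Technique: luminescent ATP detection, CellTiter-Glo. Control set: cell-only wells, no compound.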
PTEN del growth = growth suppressors of cells with PTEN tumor suppressor deletion. AID 827. hit rate 1.2% among 140,000. HCT116 PTEN-null viability, CellTiter-Glo, 60 h; stronger effect = lower value. viability, % at 10 µM;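 active = viability at or below a set limit, 4 SD under the median of all tested compounds, cut at about 3.7% in these data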;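 also: PTEN knockout HCT116 line with beta catenin targeted HCT116 as companion control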
H69AR growth 86K = blocks growth of human H69AR lung tumor cells. H69AR lung tumor viability, ATP luminescence, 72 h; stronger effect = lower value. viability, % at 10 µM. hit rate 6% among 85,000. AID 598;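 active = viability at or below 40%; inactive = viability above 40%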;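 also: multidrug resistant small cell line overexpressing MRP-1 efflux transporter; 100% = mean luminescence of untreated control wells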
* = called active by the depositor; · = no result given.

SMILES | bCat KO growth | HUVEC inhibit | Fibroblast inh | PTEN del growth | H69AR growth 86K
COc1ccc(Cn2nnnc2CN(Cc2cc3cc(C)ccc3[nH]c2=O)C2CCCC2)cc1 | 66 | 78 | 89 | 54 | 51
CCS(=O)(=O)Nc1ccc(C(=O)CC2(O)C(=O)Nc3ccccc32)cc1 (configuration not stated) | 99 | 101 | 100 | 99 | 81
Cc1ccc(Nc2cc(C)nc(NCc3ccccc3)n2)cc1 | 1.0* | · | · | 1.0* | ·
Nc1nc(CN2CCCCCC2)nc(Nc2ccccc2)n1 | 64 | 112 | 106 | 63 | 77
CC(C)(C)n1cnc2cc(NS(=O)(=O)c3ccccc3)ccc21 | 86 | 100 | 39* | 90 | 98
S=c1[nH]nc(COc2ccc3c(c2)OCO3)n1-c1ccccc1 | 93 | 93 | 98 | 100 | 37*
Cc1cc(C(=O)NCCCN2CCN(c3cc(Cl)ccc3C)CC2)n(-c2ccccc2)n1 | 34 | 69 | 80 | 38 | 31*
CC(C)NC(=O)COC(=O)CNC(=O)c1cc(Cl)cc([N+](=O)[O-])c1 | 92 | · | · | 105 | ·
O=C(c1ccccc1)c1nn(-c2ccccc2)c2nnc(Cc3ccccc3)c(=O)n12 | 50 | 58 | 104 | 56 | 32*
CC(=O)c1c(C)[nH]c(C(=O)CSc2nnc(-c3ccco3)n2Cc2ccccc2)c1C | 54 | 79 | 91 | 55 | 39*
CC1(C)Cc2nc3sc4c(N(CCO)CCO)ncnc4c3cc2CO1 | 98 | · | · | 91 | ·
COC(=O)c1ccccc1NC(=O)CN1CCC(n2nnc3cc(C)ccc32)CC1 | · | 82 | 99 | · | 82
O=C1C(Cl)=C(N2CCOCC2)C(=O)N1c1ccccc1Cl | 97 | 101 | · | 91 | 28*
CCN1c2ccccc2NC2N=C(OC)C(c3ccccc3)C21 (configuration not stated) | 1.9* | 2.1* | 7.0* | 1.7* | 1.4*
Cc1ccc(S(=O)(=O)CCC(=O)Nc2nc3c(s2)CCCC3)cc1 | 16 | 79 | 51 | 26 | 24*
COc1cc(OC)cc(-c2nc3cc(C)ccc3o2)c1 | 72 | 65 | 70 | 66 | 31*
COC(=O)CC/C(O)=C1\C(=O)CC(C)(C)CC1=Nc1ccccc1OC | 104 | 93 | 94 | 85 | 29*
CC(=O)[C@@]1(O)CC[C@H]2[C@@H]3C[C@H](C)C4=CC(=O)CC[C@]4(C)[C@H]3CC[C@@]21C | 63 | 94 | 87 | 74 | 6.9*
Cc1nn(-c2cc(N3CCOCC3)ccc2[N+](=O)[O-])c(=O)c2ccccc12 | 98 | 91 | 96 | 98 | 101
O=C(Nc1cccc(S(=O)(=O)N2CCCCC2)c1)Nc1ccc(Cl)cc1Cl | 1.5* | · | · | 1.4* | ·
CCOc1ccc(C(=O)N(Cc2ccc(OC)cc2)Cc2cc3cc(OC)ccc3[nH]c2=O)cc1 | 87 | 70 | 86 | 92 | 19*
CNC(=O)C12CC3CC(CC(Cl)(C3)C1)C2 | 99 | · | · | 93 | ·
COc1ccc(-c2ccc(-c3nnn(CC(=O)N4CCOCC4)n3)cc2)cc1 | 36 | 85 | 38* | 59 | 24*
NNc1nc(-c2ccccc2)cc(-c2ccccc2O)n1 | 33 | · | · | 38 | ·
CCOc1ccc(-c2[nH]ncc2Oc2ccccc2OC)c(O)c1 | 86 | 84 | 97 | 86 | 46
SMILES | bCat KO growth | HUVEC inhibit | Fibroblast inh | PTEN del growth | H69AR growth 86K
Cc1nn(-c2ccccc2)c2nc(-c3ccncc3)cc(C(=O)NCc3ccco3)c12 | 60 | 70 | 92 | 54 | 31*
Cc1ccc2nc(-c3ccc(O)cc3)c(Nc3ccc4c(c3)OCCO4)n2c1 | 73 | 80 | 96 | 73 | 64
Cc1ccc(C(=O)CSc2nnc(-c3ccc4[nH]c(C)c(C)c4c3)o2)cc1C | 4.2* | · | · | 2.1* | ·
CC1CCCN(S(=O)(=O)c2ccc(C(=O)Nc3nnc(-c4ccccc4Cl)o3)cc2)C1 (configuration not stated) | 13 | 3.9* | 47* | 8 | 31*
CCN(CC)S(=O)(=O)c1cccc(-c2nnc(SCC(=O)c3cc(C)n(C4CC4)c3C)o2)c1 | · | 97 | 88 | · | 67
CCSc1nnc(NC(=O)NC(C)(C(F)(F)F)C(F)(F)F)s1 | 86 | · | · | 84 | ·
O=C(COC(=O)C1Cc2ccccc2CN1C(=O)c1ccccc1)Nc1ccc(SC(F)F)cc1 (configuration not stated) | 84 | · | · | 88 | ·
Cc1cccc(NS(=O)(=O)c2ccc3c(c2)Cc2cc(S(=O)(=O)Nc4cccc(C)c4C)ccc2-3)c1C | 30 | · | · | 6 | ·
Cc1sc2nc(-c3cccs3)nc(N3CCCN(C)CC3)c2c1C | · | 21* | 56 | · | 24*
Cc1ccc(Nc2nc(N)nc(CN3CCN(c4ccccc4F)CC3)n2)cc1 | 79 | 75 | 95 | 76 | 90
N#Cc1c(NC(=O)CSc2nnnn2C2CCCC2)sc2c1CCCC2 | 89 | 102 | 93 | 111 | 7.7*
CCCCCOc1ccc(Br)cc1/C(C)=N/NC1=NCCN1 | 3.1* | 6.4* | 93 | 4 | 2.3*
CCCCNC(=O)CSc1nc2ccc(N3CCOCC3)cc2c(=O)n1CCc1ccccc1 | 92 | 26* | 72 | 75 | 8.9*
O=C(Cn1cnc([N+](=O)[O-])c1)Nc1cc(Oc2ccc(Cl)cc2Cl)cc([N+](=O)[O-])c1 | 8 | 42 | 93 | 5 | 9.9*
CCCc1sc(N/N=C/c2ccccn2)nc1-c1ccc(Br)cc1 | 7 | 5.2* | 29* | 11 | 11*
CCCN(CC(=O)Nc1ccccc1C)C(=O)/C=C/c1cccs1 | 98 | · | · | 87 | ·
COc1ccc(C(=O)/C=C/c2cccs2)c(OC(=O)c2cccc([N+](=O)[O-])c2)c1 | 31 | · | · | 30 | ·
Cc1c(Cl)cccc1NC(=O)CCC(=O)NNC(=O)c1ccccc1 | 92 | · | · | 86 | ·
CCN1/C(=C(\O)c2ccccc2)C(=O)c2ccccc2S1(=O)=O | 52 | 62 | 89 | 62 | 33*
Oc1ccccc1-c1nc(NCc2ccco2)c2ccccc2n1 | 38 | 47 | 74 | 35 | 36*
COc1ccc(NC(=S)Nc2cccc(S(=O)(=O)N3CCCCC3)c2)cc1 | 74 | · | · | 80 | ·
O=[N+]([O-])c1cc(-c2nc3nc4ccccc4nc3n2CCc2ccccc2)cc([N+](=O)[O-])c1 | 65 | · | · | 76 | ·
CCOc1cc(CNc2ccc(N3CCCC3)cc2)cc(Cl)c1OC | 50 | · | · | 63 | ·
Cc1ccc(S(=O)(=O)N2CCC(=O)N(C(COCc3ccc(C(F)(F)F)cc3)Cc3ccccc3)CC2)cc1 (configuration not stated) | 60 | · | · | 58 | ·
Nc1ccccc1S(=O)(=O)NC1=NCCCCC1 | 90 | · | · | 95 | ·
COc1ccc(/C=C/C(=O)c2ccccc2O)cc1 | 65 | · | · | 72 | ·
Cc1ccc(-n2c(C)c3c(C)nnc(C)c3c2C)cc1 | · | 87 | 102 | · | 81
O=C(NCC1CCCO1)C1CCN(S(=O)(=O)N2CCCC2)CC1 (configuration not stated) | 102 | 84 | · | 96 | 101
CCCC/C(C)=N\NC(=O)CNS(=O)(=O)c1ccc([N+](=O)[O-])cc1 | 0.5* | · | · | 0.4* | ·
Cc1oc(-c2cccc(Cl)c2)nc1CN1CCC(C(=O)N2CCN(c3ccccc3F)CC2)CC1 | · | 16* | 86 | · | 5.8*
